EBI2 block – EBI2 (human) antagonism. 360,000 compounds, 0.81% hits. inhibition, % at 5 µM. P32249. EBI2 beta-arrestin recruitment, luminescence, 7a,25-OHC stimulated; in the data active = inhibition above about 38%;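 also: enzyme fragment complementation signal reports receptor beta-arrestin coupling in cells; 0% = agonist plus DMSO wells and 100% = wells without agonist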
Target sequence (P32249 whole entry, looked up, the tested form may be a part): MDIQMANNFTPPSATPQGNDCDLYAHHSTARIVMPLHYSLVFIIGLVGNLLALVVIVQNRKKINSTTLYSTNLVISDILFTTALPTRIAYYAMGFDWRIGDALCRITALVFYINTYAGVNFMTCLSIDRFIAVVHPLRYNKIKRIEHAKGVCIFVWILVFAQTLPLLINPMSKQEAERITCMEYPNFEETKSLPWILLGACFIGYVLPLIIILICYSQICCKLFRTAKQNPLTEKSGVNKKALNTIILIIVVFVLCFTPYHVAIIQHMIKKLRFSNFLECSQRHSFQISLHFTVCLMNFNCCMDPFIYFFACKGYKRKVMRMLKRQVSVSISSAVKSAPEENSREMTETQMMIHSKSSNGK
APJ antagonist – antagonists of human APJ apelin receptor. CHO-K1 APJ beta-arrestin complementation, luminescence. AID 2521. inhibition, % at 20 µM. P35414. 330,000 compounds, 0.32% hits;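 active = inhibition above about 40% at 20 µM, limit read from the data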;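 also: cells challenged with 10 nM apelin-13 agonist together with compound; plate controls were apelin-13 plus DMSO wells for no effect and DMSO wells lacking apelin-13 for full effect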
CCR6 antagonist – blocks CCL20-driven beta-arrestin recruitment at human CCR6 | 340,000 compounds, 0.49% hits | CHO-K1 CCR6 PathHunter beta-arrestin, luminescence, CCL20-stimulated | inhibition, % at 20 µM;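 active = compounds whose inhibition of the agonist-driven luminescence signal at 20 µM reaches about 50%, limit read from the data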;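 also: cells stimulated with CCL20 at 14 nM final; plate controls were DMSO with CCL20 for no effect and DMSO without agonist for full effect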
CXCR6 block – inhibitors of human CXCR6 receptor; CHO-K1 PathHunter CXCR6 beta-arrestin, luminescence; inhibition, % at 20 µM; 360,000 compounds, 0.36% hits; AID 602244; in the data active = inhibition above about 34%, passing the limit was not always enough;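 also: antagonist mode with CXCL16 agonist at 10 nM final; 0% = 10 nM CXCL16 with DMSO and 100% = unstimulated wells without agonist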
APJ agonist – APJ receptor agonism. CHO-K1 APJ PathHunter beta-arrestin, luminescence; 0% DMSO wells, 100% apelin. AID 2520. P35414. activation, % at 20 µM. 330,000 compounds, 0.11% hits;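 active = activation more than six SD over the plate average, tested at 20 µM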;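 also: 0% = DMSO alone and 100% = apelin-13 at 10 nM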
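Test system: CHO-K1 APJ beta-arrestin complementation cell line | Compound: Single test compound dose, 20 µM final, 1% DMSO | Incubation: Compound 90 min 25 °C, reagent 1 h | Measured by: beta-gal luminescence | Read-out basis: APJ–arrestin association signal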
EBI2 conf – EBI2 (human) antagonism, single concentration confirmation; shares compounds with EBI2 block; 2,400 compounds, 29% hits; EBI2 beta-arrestin luminescence, 7a,25-OHC antagonism; inhibition, % at 5 µM;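 active = inhibition of at least 50%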
EBI2 agonist – activates EBI2, counter-screen for EBI2 antagonists; EBI2-expressing cells, agonist mode, luminescence, 60 min; 0% vehicle, 100% 7α,25-dihydroxycholesterol control; 2,400 tested, under 10 active; shares compounds with EBI2 block; AID 652000; activation, % at 5 µM;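 active = activation of at least 50%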
bGal counter – inhibits E. coli beta-galactosidase, counter-screen for EBI2 antagonists. shares compounds with EBI2 block. purified beta-galactosidase, luminescent Galacton Star, 15 min. inhibition, % at 5 µM. 2,400 compounds, 1% hits. AID 652176;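 active = replicate-average signal at least 3 plate SD below neutral wells, shown as high inhibition, flagging enzyme-inhibiting false positives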;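 also: 0% = DMSO wells with enzyme and 100% = wells lacking enzyme; higher means stronger loss of beta-gal luminescence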
Active calls of the source: *; x = not tested or not shown. Shown are actives, neighbours in structure and some others; about 1.5% of the full set was active somewhere.

SMILES	EBI2 block	APJ antagonist	CCR6 antagonist	CXCR6 block	APJ agonist	EBI2 conf	EBI2 agonist	bGal counter
CCc1nc2ccc(C(=O)N3CCN(c4ccccc4)CC3)cn2c1N(C)CCC(C)C	16	x	x	14	x	x	x	x
COc1ccc(NC(=O)Cc2c(SC)c3ccccc3n2Cc2ccccc2)cc1	26	-9	-2	0	-1	x	x	x
Clc1cccc(Nc2nc(-c3ccncc3)cs2)c1	52*	-4	-12	-13	2	48	0	-8
CCN1CCN(CC(=O)Nc2ccc(S(=O)(=O)N3C(C)CCCC3C)cc2)CC1 (stereo unspecified)	3	20	6	7	-3	x	x	x
COC(=O)[C@]1(C)N[C@H](CN(C)C(=O)Nc2ccc(C(F)(F)F)cc2)[C@@H]2C(=O)N(C)C(=O)[C@@H]21	-4	-18	-1	6	-4	x	x	x
O=C(NCc1ccc(F)cc1)C1CCCN(C(=O)Nc2ccc(F)cc2)C1 (stereo unspecified)	51*	12	2	1	-2	33	2	1
O=C(NCc1ccc(Cl)cc1)C1CCCN(C(=O)c2ccc(Cl)cc2)C1 (stereo unspecified)	66*	12	3	6	-5	34	-2	-11
O=C(c1ccc2ccccc2c1)N1CCN(c2ccccc2)CC1	83*	15	10	2	-3	68*	0	-10
COc1cc(OC)cc(C(=O)N2CCN(C(=O)COc3ccc4ccccc4c3)CC2)c1	85*	-8	-6	0	1	68*	0	-6
O=C(c1ccco1)N1CCN(CC(O)COc2ccc(Br)cc2)CC1 (stereo unspecified)	51*	9	2	0	-3	3	-2	-6
CCOc1ccc2nc(N/C(N)=N/C(=S)Nc3ccc(OC)cc3)nc(C)c2c1	44*	-12	18	16	-1	7	1	4
O=C(C1CC(=O)N(c2ccccc2F)C1)N1CCOCC1 (stereo unspecified)	-1	-5	8	4	-3	x	x	x
O=C(c1ccc(F)cc1)C1CCN(C(=O)c2ccc(Cl)cc2)CC1	83*	x	19	-7	x	54*	0	-12
Cc1ccc(C2C(C#N)=C(N)Oc3n[nH]c(-c4cccs4)c32)cc1 (stereo unspecified)	-4	-9	20	0	1	x	x	x
O=C(NCCOc1ccc(Cl)cc1)C1CCCCC1	61*	-2	11	-6	-2	30	0	11
C[C@@]12C(=O)N(c3ccc(Br)cc3)C(=O)N1[C@@H]1c3ccccc3OC[C@@H]1[C@H]2c1ccccc1	28	3	14	3	-4	x	x	x
O=C1CC(N(CCc2ccccc2)C(=S)Nc2cc(Cl)ccc2Cl)C(=O)N1c1c(Cl)cccc1Cl (stereo unspecified)	24	4	16	-5	3	x	x	x
CCN1/C(=C\c2ccc3cc(C)ccc3[n+]2CC)Sc2cc(C)c(C)cc21	-4	x	8	8	x	x	x	x
Cc1cc(OCC(=O)N2CCN(c3ccccn3)CC2)c(C)cc1Br	53*	0	1	-1	-4	42	2	0
O=C(CN1C(=O)C2C3C=CC(C3)C2C1=O)OCC(=O)c1ccc([N+](=O)[O-])cc1 (stereo unspecified)	-17	-20	1	-9	0	x	x	x
CC(C)(C)c1ccc(Cn2cnc(-c3ccc([N+](=O)[O-])cc3)c2)cc1	51*	-11	14	4	-2	23	1	6
COc1ccc(OCC(=O)N2CCC(Cc3ccccc3)CC2)cc1	92*	11	10	5	-2	77*	2	1
CC(C)CCn1c(SCC(=O)Nc2ccccc2C(F)(F)F)nc2nccnc2c1=O	6	-13	20	6	4	x	x	x
Cc1cc(=O)n2cn[nH]c2n1	-6	x	7	-3	x	x	x	x
C=CCOc1ccnc(-c2ccccc2)n1	-12	x	-6	3	x	x	x	x
CC(C#N)(NC(=O)CN1CCN(S(=O)(=O)c2ccccc2Cl)CC1)C1CC1 (stereo unspecified)	-2	4	5	6	-3	x	x	x
